OX1R antag-1: OX1R (HCRTR1) antagonists, primary screen, fluorescence, CHO/OX1R cells, Fluo-8 calcium, orexin A | inhibition, % at 5 µM | Orexin/Hypocretin receptor type 1 (Homo sapiens), O43613 | actives 0.43% (n = 330,000) | Fluo-8 calcium fluorescence | AID 434989, 2010;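 active = inhibition above its plate's threshold, mean inhibition of all tested compounds on the plate plus 3 SD, cut at about 37% in these data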;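 note: 0% = orexin A challenge wells and 100% = SB-334867-A antagonist wells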
CHO parental Ca: ATP-evoked calcium signal inhibitors, parental CHO, primary screen, counter-screen for OX1R antagonist project, cell-based, fluorescence, Fluo-8 calcium dye. parental CHO-K1, ATP-induced calcium, Fluo-8 fluorescence. inhibition, % at 5.6 µM. actives 0.63% (n = 330,000). AID 463079, 2010;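 active = inhibition above that plate's mean sample inhibition plus 3 SD, cut at about 26% in these data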;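 note: 0% = ATP-challenged DMSO wells and 100% = DMSO wells without ATP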
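Material: parental CHO cells / Compound: single nominal dose of 5.6 µM per compound / Signal: Fluo-8 fluorescence / Replicates: singlicate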
OX1R antag-2: antagonists of human orexin 1 receptor (OX1R); Orexin/Hypocretin receptor type 1 (Homo sapiens), O43613; OX1R-expressing cells, FRET antagonist read-out; inhibition, % at 6.6 µM; actives 1.8% (n = 330,000); AID 485270, 2010; in the data active = inhibition mostly above about 38%, no sharp cut-off; inactive = mostly below about 40%;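 note: 0% = agonist challenge alone and 100% = reference antagonist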
TAAR1 agonist: human TAAR1 agonists, primary screen, Fluo-8 calcium fluorescence, CHO RD-HGA16 cells; Trace amine-associated receptor 1 (Homo sapiens), Q96RJ0; vehicle wells 0%, saturating PEA agonist 100%; activation, % at 3 µM; actives 0.99% (n = 360,000); AID 624467, 2012;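 active = activation above the mean activation of all test compounds in the run plus 3 SD, cut at about 38% in these data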
Target sequence (Q96RJ0 whole entry, looked up): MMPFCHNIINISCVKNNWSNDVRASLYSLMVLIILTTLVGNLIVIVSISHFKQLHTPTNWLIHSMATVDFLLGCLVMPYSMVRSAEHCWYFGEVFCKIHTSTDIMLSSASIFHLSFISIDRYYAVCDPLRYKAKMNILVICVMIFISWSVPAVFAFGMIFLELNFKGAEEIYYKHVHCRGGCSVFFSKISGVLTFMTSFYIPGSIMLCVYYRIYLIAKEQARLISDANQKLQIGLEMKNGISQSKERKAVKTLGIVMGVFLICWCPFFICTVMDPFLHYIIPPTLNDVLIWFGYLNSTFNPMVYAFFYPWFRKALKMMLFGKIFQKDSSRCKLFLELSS
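Test system: RD-HGA16 (CHO) cells co-expressing Gα16 and hTAAR1; dosing: one-point dosing at 3 µM (nominal); timing: 17-24 h seeding, 75 min 37 °C dye, 30 min RT; signal: kinetic Fluo-8 calcium fluorescence; read-out basis: % activation relative to PEA EC100 response; controls: DMSO and PEA EC100; replicates: n 1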
GPR7 antagonist: GPR7 receptor antagonists, primary screen, cell-based, fluorescence, single concentration; inhibition, % at 4.4 µM; GPR7-expressing cells, fluorescence antagonist assay; Neuropeptides B/W receptor type 1 (Homo sapiens), P48145; AID 1861, 2009; actives 1.1% (n = 290,000); in the data active = inhibition above about 16%, passing the limit was not always enough;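 note: cells stimulated with the agonist NPW; 0% = agonist with vehicle and 100% = vehicle without agonist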
Target sequence (P48145 whole entry, looked up): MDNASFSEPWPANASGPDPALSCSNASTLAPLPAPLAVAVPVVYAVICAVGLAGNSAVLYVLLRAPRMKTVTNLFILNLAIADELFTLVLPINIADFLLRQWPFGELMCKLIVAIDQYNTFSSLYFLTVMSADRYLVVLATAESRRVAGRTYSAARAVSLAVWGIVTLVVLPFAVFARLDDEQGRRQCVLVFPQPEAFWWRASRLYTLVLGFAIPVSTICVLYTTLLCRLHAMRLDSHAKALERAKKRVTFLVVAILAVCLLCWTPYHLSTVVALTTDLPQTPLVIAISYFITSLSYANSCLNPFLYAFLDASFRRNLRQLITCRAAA
TAAR1 antagonist: human TAAR1 antagonists, primary screen, Fluo-8 calcium fluorescence, CHO RD-HGA16 cells. Trace amine-associated receptor 1 (Homo sapiens), Q96RJ0. antagonist. inhibition, % at 3 µM. actives 1.5% (n = 360,000). AID 624466, 2012;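 active = inhibition above a per-plate cutoff, the mean inhibition of test compounds on that plate plus 3 SD, cut at about 49% in these data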;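 note: 0% = DMSO plus EC80 beta-PEA response and 100% = DMSO alone without agonist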
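Test system – hTAAR1-expressing CHO RD-HGA16 cells, Gα16-coupled · Reagent – β-PEA at EC80 concentration, post-compound challenge · Compound dosing – 3 µM, single point · Timing – 140 s kinetic read after compound, 140 s after agonist · Detection – Fluo-8 intracellular calcium dye fluorescence, real-time kinetic reads · Control set – DMSO and EC80 PEA controls · Repeats – n of 1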
GPR7 antag cf: GPR7 receptor antagonists, confirmation, cell-based, fluorescence, single concentration. shares compounds with GPR7 antagonist. GPR7-expressing cells, calcium fluorescence antagonist mode. inhibition, % at 4.4 µM. actives 52% (n = 2,400); in the data active = inhibition above about 24%;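 note: stimulated with the GPR7 agonist NPW; 0% = agonist plus vehicle and 100% = vehicle alone without agonist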
MCHR1 antag: MCHR1 antagonists in cells, counter-screen for GPR7 antagonist project, cell-based, fluorescence, human; inhibition, % at 4.4 µM; shares compounds with GPR7 antagonist; actives 62% (n = 2,400); MCHR1-expressing cells, fluorescence antagonist assay; in the data active = inhibition above about 22%;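 note: 0% = vehicle with agonist and 100% = vehicle without agonist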
* marks the source's active call; other numbers are inactive results; · = not tested or not shown. Compounds with a hit are over-represented: about 4.6% of the library has one in this group of screens.

SMILES	OX1R antag-1	CHO parental Ca	OX1R antag-2	TAAR1 agonist	GPR7 antagonist	TAAR1 antagonist	GPR7 antag cf	MCHR1 antag
O=S(=O)(Cc1ccc(Cl)cc1)NCc1cccnc1	-14.6	-13.3	12.1	6.9	24.6*	-1.9	-3.6	-2.6
O=C(Nc1ccc(Cl)c(Cl)c1)Nc1ccon1	11.4	13.0	-1.2	23.1	35.2*	14.1	34.8*	65.1*
CSc1ccc(C2=CC(=O)C[C@H](c3ccc(F)cc3)C2)cc1	-24.9	-30.4	5.7	7.8	·	17.4	·	·
CC(=O)Nc1ccc(S(=O)(=O)NC2=NCN(c3ccc([N+](=O)[O-])cc3)CN2)cc1	-9.8	0.4	13.3	2.9	-9.0	-2.4	·	·
COc1ccc(N2C(=O)/C(=C3/C=CC=CN3C)SC2=S)cc1	-9.4	-4.6	20.9	6.2	23.6*	-4.0	-8.8	4.6
COc1ccc(N(CC(=O)NCCSCc2ccco2)S(=O)(=O)c2ccccc2)cc1OC	-12.0	-27.9	24.3	2.6	2.8	12.0	·	·
CCOC(=O)CCS(=O)(=O)c1ccc(-c2ccc(S(=O)(=O)CCC(=O)OCC)cc2)cc1	5.1	-11.3	9.1	12.6	31.1*	4.7	44.5*	48.9*
COc1ccc(CCNC(=O)c2ccc3c(c2)N(Cc2ccc(F)cc2)CCS3)cc1OC	-17.7	-12.8	32.5	-1.4	28.8*	59.4*	31.1*	50.4*
COc1ccc([N+](=O)[O-])cc1C(=O)NCCOc1ccc(Cl)cc1	-32.6	7.9	22.7	6.1	48.4*	9.0	41.8*	46.5*
CN(CC(=O)Nc1ccc(F)cc1)S(=O)(=O)c1ccc2c(c1)c(=O)n(C)c(=O)n2C	-27.8	-9.6	10.0	4.3	2.3	-5.1	·	·
O=C(CCCCCNc1nc(=S)[nH]c2ccccc12)NCc1ccccc1Cl	-37.4	-27.9	19.8	7.2	-4.1	-4.2	·	·
COc1ccccc1NC(CC(=O)c1ccccc1)C(=O)OCC(=O)c1ccc(F)cc1 (stereo not drawn)	-2.1	-19.7	9.3	0.7	9.6	13.6	·	·
CCOC(=O)C1(CCOc2ccccc2)CCN(Cc2cccc(OC)c2OC)CC1	-16.8	37.4*	21.6	4.5	32.4*	-3.5	24.2*	54.3*
COc1ccc(C(C(=O)NC2CCCCC2)N(C(=O)c2ccco2)c2ccccc2OC)cc1 (stereo not drawn)	-21.8	-23.9	14.1	9.2	28.6*	-4.5	16.9	14.3
CC(NCc1cc(Br)ccc1OCC(=O)NCc1ccccc1)c1ccccc1 (stereo not drawn)	5.0	-17.4	14.9	26.3	29.8*	-7.1	34.0*	39.5*
O=C(Nc1cccc(S(=O)(=O)Nc2ccc(Cl)cc2)c1)c1ccc(Cl)nc1	-3.0	10.7	43.9	24.4	23.9*	42.3	65.5*	69.9*
C[C@@H](NC(=O)c1ncn2c1C(=O)NC[C@@H]2C)c1ccccc1	·	·	·	-0.2	·	-6.5	·	·
Cc1cccc2cc(C3CC(c4ccco4)=NN3S(C)(=O)=O)c(Cl)nc12 (stereo not drawn)	-5.9	-16.6	10.0	2.0	21.9*	-3.5	2.4	11.5
COCCCn1c(C(=O)NCCN2CCOCC2)cc2c(=O)n3ccccc3nc21	-17.5	-6.2	51.6	0.6	-3.2	4.1	·	·
CCN(CC(=O)Nc1c(F)cccc1F)C(=O)COc1ccc2c(C)cc(=O)oc2c1	-20.9	-16.0	24.0	0.4	-7.6	-1.6	·	·
Cc1ccc(CN2C(=O)c3ccccc3C2c2nnnn2-c2c(C)cccc2C)cc1 (stereo not drawn)	·	·	·	3.3	·	4.2	·	·
Cc1cccc([N+](=O)[O-])c1NC(=O)COC(=O)c1nc2nccc(C)n2n1	5.2	-6.1	3.6	-2.8	·	12.4	·	·
Cc1cccc(NC(=O)C2(c3ccc([N+](=O)[O-])cc3)CCCC2)c1	40.6	36.4*	26.6	47.8*	32.9*	0.0	36.2*	36.4*
O=C(O)CSc1cc(C(=O)c2ccccc2O)cn2c(=O)c3c4c(sc3nc12)CCCC4	·	·	·	2.3	-7.2	-15.7	·	·
CCN(CC)C(=O)Oc1nnc(SC(C)C)n1-c1ccc(Cl)cc1	-15.1	-15.2	5.5	0.5	-5.9	5.2	·	·
SMILES	OX1R antag-1	CHO parental Ca	OX1R antag-2	TAAR1 agonist	GPR7 antagonist	TAAR1 antagonist	GPR7 antag cf	MCHR1 antag
O=C(NCc1ccc2c(c1)OCO2)C(=O)NCC1OCCN1S(=O)(=O)c1ccc(Cl)cc1 (stereo not drawn)	-29.9	-13.8	7.8	1.9	2.8	-18.3	·	·
CCCCCCCCCC(=O)NNC(=O)c1c(O)c2ccccc2n(CC)c1=O	-20.1	-19.6	13.9	5.2	-4.5	4.5	·	·
CC(CC(=O)NC1CCCC1)c1ccccc1 (stereo not drawn)	-36.2	-1.6	31.9	6.8	34.1*	4.6	4.5	-1.0
O=C(N/N=C/c1ccccn1)c1cccs1	-17.1	-9.2	18.2	10.7	-2.3	-7.1	·	·
CC(=O)N1CN(C2CCCC2)Cc2c1sc1c2CCCC1	-24.5	-13.3	11.9	1.4	23.7*	15.9	17.5	13.0
O=c1[nH]c(CN2CCc3ccccc3C2)nc2ccccc12	35.7	-38.4	31.3	6.7	-2.2	-0.4	·	·
CCOC(=O)C1CCN(C(=O)c2ccc3c(c2)NC(=O)/C(=C\c2ccc(C)cc2)S3)CC1	-33.5	-38.0	7.4	3.7	33.5*	-7.0	21.7	45.9*
CCOC(=O)CSc1nc2ccccc2c(=O)n1-c1ccc(C)cn1	-24.2	-15.8	15.3	-3.6	-5.4	4.4	·	·
CC1CCCCC1NC(=O)CN1C(=O)CSc2cc(S(=O)(=O)N3CCCCCC3)ccc21 (stereo not drawn)	-14.9	-17.8	9.4	2.8	27.7*	5.2	22.8	17.6
O=C(COc1ccccc1)Nc1ccccc1NS(=O)(=O)c1cccs1	-13.2	-11.3	16.6	-0.4	-8.1	11.9	·	·
C[C@H](O)[C@@H]1C(=O)N2CCc3ccc(-c4cccc(F)c4)cc3[C@@H]2C[C@@H]1N(C)C(=O)Nc1ccccc1	·	·	·	0.7	·	1.3	·	·
COc1ccccc1Nc1ccc([N+](=O)[O-])cc1N	-26.2	-9.8	16.2	6.9	-3.3	11.4	·	·
O=C(CN1C(=O)COc2ccccc21)N1CCOCC1	1.4	-12.5	9.5	2.7	32.0*	-5.4	-2.8	-1.0
